Assay results collected from several papers.
Protocols differ between the studies behind these lines.
Target: Serine/threonine-protein kinase tousled-like 2 (TLK2, Homo sapiens, UniProt Q86UE8)

CNC(=O)Nc1ccc2c(c1)CC[C@@]21OC(=O)N(CC(=O)N(Cc2ccc(F)cc2)[C@@H](C)C(F)(F)F)C1=O — remaining binding (cell-free assay; competition with immobilised ligand; 1 µM): 100%
Cc1cnc(NC2CCOCC2)nc1-n1cnc(C(=O)NC(CN)c2cc(F)cc(Cl)c2)c1 (stereo not drawn) — remaining activity (enzyme activity; inhibitor; radiometric; 1 µM): 100%
C[C@H](c1ccc(F)cc1)N(Cc1cccc(C(=O)O)c1)C(=O)c1cnc2ccccc2c1 — remaining binding (cell-free assay; competition with immobilised ligand; 1 µM): 97%
Cc1cc(NC(=O)c2cccc3cc(-c4cccc5[nH]nc(N)c45)ccc23)ccc1F — activity vs control (enzyme activity; inhibitor; 0.1 µM): 100%
Nc1ncnc2occ(-c3ccc(NC(=O)Nc4cc(C(F)(F)F)ccc4F)cc3)c12 — remaining signal (cell-free assay; inhibitor; 20 µM): 89%
C[C@@H](c1cccc(C#N)c1)n1cc(Cl)cc(C(N)=O)c1=N — remaining binding (cell-free assay; competition with immobilised ligand; 1 µM): 100%
CC(C)(C)c1nc(-c2cccc(NS(=O)(=O)c3c(F)cccc3F)c2F)c(-c2ccnc(N)n2)s1 — remaining activity (enzyme activity; inhibitor; radiometric; 1 µM): 96%
COc1cccc2c(NCc3ccccc3)nc(-n3c(N)nc4ccccc43)nc12 — inhibition (target engagement in cells; inhibitor; chemoproteomics; 20 mM): -7.5%
CC(C)(O)[C@H]1CC[C@H](Nc2ccc3ncc(-c4cccc(C(F)(F)F)c4)n3n2)CC1 — remaining activity (enzyme activity; inhibitor; 1 µM): 103%
CCCS(=O)(=O)Nc1ccc(F)c(C(=O)c2c[nH]c3ncc(-c4ccc(Cl)cc4)cc23)c1F — inhibition (enzyme activity; inhibitor; 1 µM): < 10%
CCCOc1ccc(OC)c(F)c1C(=O)c1ccc(C(=O)N[C@@H]2CNC[C@H]2NC(=O)c2ccc3[nH]ncc3c2)cc1 — remaining activity (enzyme activity; inhibitor; 10 µM): 90%
CNC(=O)c1cc(Oc2ccc(NC(=O)Nc3ccc(Cl)c(C(F)(F)F)c3)cc2)ccn1 — inhibition (enzyme activity; inhibitor; 0.3 µM): -9%
CCCCNc1ncc2c(-c3ccc(F)cc3)nn(C[C@H]3CC[C@H](N)CC3)c2n1 — inhibition (target engagement in cells; inhibitor; chemoproteomics; 20 mM): -20.7%
COc1cc(Cl)c(C(=O)N[C@@H](CN[C@H]2CC[C@@H](N)CC2)Cc2ccc(C#N)cc2)cc1-c1ccc(CN[C@H](C)c2ccc(C)cc2)o1 — remaining activity (enzyme activity; inhibitor; 1 µM): 94%
CCCOc1ccc([C@H]2[C@H](C(=O)O)[C@@H](c3ccc4c(c3)OCO4)CN2CC(=O)Nc2c(CC)cccc2CC)cc1 — remaining binding (cell-free assay; competition with immobilised ligand; 1 µM): 94%
C[S+]([O-])c1ccc(-c2nc(-c3ccncc3)c(-c3ccc(F)cc3)[nH]2)cc1 (stereo not drawn) — remaining signal (cell-free assay; 0.5 µM): 96.5%
O=C(Nc1cnn(-c2csc(C(=O)NC3COC3)c2)c1)Nc1ccccc1Cl — remaining activity (enzyme activity; inhibitor; 5 µM): 99.1%
O=C(Nc1cccnn1)N1CC(C/C=C/c2cncc(Oc3ccc(C(F)(F)F)cn3)n2)C1 — remaining binding (cell-free assay; competition with immobilised ligand; 1 µM): 100%
COc1cc(Nc2c(C#N)cnc3cc(OCCCN4CCN(C)CC4)c(OC)cc23)c(Cl)cc1Cl — remaining signal (cell-free assay; 0.5 µM): 92.2%
O=C(NC[C@@H]1[C@H]2CN(C(=O)OCc3cc(C(F)(F)F)cc(C(F)(F)F)c3)C[C@@H]12)c1ccc2[nH]nnc2c1 — remaining binding (cell-free assay; competition with immobilised ligand; 1 µM): 90%
Oc1cccc(-c2nc(N3CCOCC3)c3oc4ncccc4c3n2)c1 — remaining signal (cell-free assay; 0.5 µM): 102%
